Biofilm kill mix: mixture kills Candida albicans biofilm cells; C. albicans biofilm persisters + clotrimazole, fluorescence viability; primary screen in compound mixtures of four per well; inhibition, % at 7.6 µM; hit rate 0.02% among 120,000; AID 1242;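 active = inhibition above 30.3% in the primary screen of four-compound pools, then above 30% when the compound was retested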;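 also: compounds exposed to preformed 24 h biofilms for 48 h; 0% = untreated biofilm control and 100% = clotrimazole plus chlorhexidine kill blank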
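System: C. albicans CAF4-2 wild-type biofilms; Medium: RPMI/MOPS medium, pH 7.0; Reagent: Clotrimazole, 50 µg/mL; Times: biofilm formation 24 h, compound exposure 48 h, 37 °C; Detection: 2-h Alamar Blue fluorescence, 535/590 nm excitation/emission; Evaluation: percent inhibition of biofilm viability.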
S1P4 antagonist: human S1P4 receptor antagonism; O95977; S1P4-expressing cells, antagonist mode, reporter read-out; inhibition, % at 4.98 µM; hit rate 0.26% among 220,000; AID 1510; in the data active = inhibition above about 29%;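 also: 0% = wells stimulated with agonist and 100% = vehicle wells without agonist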
Target sequence (O95977 whole entry, looked up): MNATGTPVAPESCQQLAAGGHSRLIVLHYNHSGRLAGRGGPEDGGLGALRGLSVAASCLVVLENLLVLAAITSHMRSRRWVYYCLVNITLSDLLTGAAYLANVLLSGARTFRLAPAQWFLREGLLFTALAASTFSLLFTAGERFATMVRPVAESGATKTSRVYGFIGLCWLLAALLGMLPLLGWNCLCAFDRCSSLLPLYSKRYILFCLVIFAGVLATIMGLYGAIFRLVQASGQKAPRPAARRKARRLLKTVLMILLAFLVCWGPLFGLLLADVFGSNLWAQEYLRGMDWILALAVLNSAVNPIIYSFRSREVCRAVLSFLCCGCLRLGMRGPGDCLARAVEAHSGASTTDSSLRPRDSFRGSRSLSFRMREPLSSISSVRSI
Rad51 HR inh: blocks human Rad51 in homologous recombination | Q06609 | hRad51 DNA strand exchange, fluorescence dequenching | inhibition, % at 10 µM | hit rate 0.085% among 200,000 | AID 1385;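 active = inhibition above 40% at the single screening dose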;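 also: 0% = DMSO control wells and 100% = blanks with heterologous ssDNA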
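Test system – preformed human Rad51 ssDNA filaments · Reagent – Donor/quencher-labelled 47-bp dsDNA substrate · Incubation – 37 °C 15-min filament assembly, 30-min compound preincubation, 15-min exchange · Signal – FRET fluorescence dequenching, excitation 485 nm, emission 520 nm · Read-out – percent inhibition from fluorescence, normalised to plate control and blank means · Benchmarks – plate control and blank wells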
HMGR II inh: inhibitors of class II HMG-CoA reductase from Enterococcus faecalis; purified E. faecalis HMGR, NADPH absorbance 340 nm kinetic; inhibition, % at 10 µM; hit rate 0.41% among 190,000; AID 1066;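 active = inhibition above a set limit, the median over all tested compounds plus 3 SD, cut at about 9.5% in these data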;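 also: enzyme runs in reverse so mevalonate oxidation gives rising NADPH absorbance; 0% = complete reaction with DMSO and 100% = background rate lacking mevalonate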
S1P4 agonist: activates the human S1P4 receptor. O95977. S1P4-expressing cell line, agonist reporter assay. activation, % at 4.98 µM. hit rate 0.35% among 220,000; in the data active = activation above about 11%;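 also: 0% = DMSO vehicle and 100% = reference agonist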
S1P3 antagonist: antagonists of human S1P3 receptor; inhibition, % at 4.98 µM; hit rate 0.27% among 170,000; Q99500; AID 485; CHO S1P3 NFAT-BLA reporter, FRET fluorescence, antagonist mode;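 active = inhibition above the plate cutoff, the mean inhibition of test wells on that plate plus 3 SD, cut at about 28% in these data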;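 also: cells challenged with S1P at its EC80 of 0.8 µM; blue over green emission ratio from cleaved BLA substrate after 4 h stimulation; 0% = S1P-stimulated wells and 100% = unstimulated DMSO-only wells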
An asterisk follows results filed as active. The list is not random: actives were taken first. Their share in the collection is about 1.2%.

How did O=C(Nc1ccc(N2CCCC2)c(Cl)c1)c1ccc2c(c1)OCCO2 do in these assays?
Biofilm kill mix: 18; S1P4 antagonist: -6; Rad51 HR inh: 12; HMGR II inh: 9.6*; S1P4 agonist: 1

What do the screens show for `O=C(NC(=S)N1CCc2ccccc21)c1ccccc1`?
Biofilm kill mix: 16; S1P4 antagonist: -7; Rad51 HR inh: -3; HMGR II inh: 0; S1P4 agonist: 1; S1P3 antagonist: -5

What do the screens show for `O=C(Nc1cc2c(oc1=O)CCCC2=O)c1ccccc1`?
S1P4 antagonist: 4; Rad51 HR inh: -39; HMGR II inh: 3; S1P4 agonist: -2

How did CC(=O)c1sc(NC(=O)C2(F)C(F)(F)C(F)(F)C(F)(F)C(F)(F)C2(F)F)nc1C do in these assays?
S1P4 antagonist: -2; Rad51 HR inh: 1; HMGR II inh: -5; S1P4 agonist: 0; S1P3 antagonist: 76*

Results for CCCCOc1ccc(CSCCN=C(N)N)cc1 ?
Biofilm kill mix: 31*; S1P4 antagonist: 8; Rad51 HR inh: -6; HMGR II inh: -7; S1P4 agonist: -1; S1P3 antagonist: -23

What do the screens show for `CCOC(=O)c1sc(NC(=O)CSc2nccc(C)n2)nc1C`?
Biofilm kill mix: 7; S1P4 antagonist: -1; Rad51 HR inh: 5; HMGR II inh: 19*; S1P4 agonist: -1; S1P3 antagonist: -9

What do the screens show for `Cc1nc(-c2cccnc2)sc1C(=O)Nc1ccc(C(F)(F)F)cc1`?
S1P4 antagonist: -19; Rad51 HR inh: 1; HMGR II inh: -8; S1P4 agonist: 1

What do the screens show for `COC(=O)c1ccccc1NC(=O)C(C)c1ccc([N+](=O)[O-])cc1` (stereo not drawn)?
Biofilm kill mix: 10; S1P4 antagonist: 4; Rad51 HR inh: 42*; HMGR II inh: -9; S1P4 agonist: -1; S1P3 antagonist: -4

How did Cc1ccc(S(=O)(=O)N(C)c2cc(S(=O)(=O)Nc3ccncc3)c(C)cc2C)cc1 do in these assays?
Biofilm kill mix: 14; S1P4 antagonist: -11; Rad51 HR inh: 1; HMGR II inh: -2; S1P4 agonist: 1; S1P3 antagonist: -1

How did CCC(CO)[n+]1c(C)cc(/C=C2\Sc3ccccc3N2Cc2ccccc2)cc1C (stereo not drawn) do in these assays?
Biofilm kill mix: 35*; S1P4 antagonist: 3; Rad51 HR inh: -161; HMGR II inh: -6; S1P4 agonist: 0; S1P3 antagonist: 0

What do the screens show for `COc1cccc(/C=C2/SC(=O)N(C)C2=O)c1OCc1ccc(C(=O)O)cc1`?
Biofilm kill mix: 11; S1P4 antagonist: 0; Rad51 HR inh: -2; HMGR II inh: 10*; S1P4 agonist: -1; S1P3 antagonist: -9

How did CC1(C)Cc2nc(NCCN3CCOCC3)c(C#N)cc2CO1 do in these assays?
S1P4 antagonist: -5; Rad51 HR inh: -4; HMGR II inh: -1; S1P4 agonist: 2

What do the screens show for `O=C(N/C(=C/c1cccnc1)C(=O)N1CCOCC1)c1ccccc1`?
Biofilm kill mix: 17; S1P4 antagonist: -13; Rad51 HR inh: -1; HMGR II inh: 0; S1P4 agonist: -2; S1P3 antagonist: 7

How did COCCNC(=O)c1c(N)n(/N=C/c2cccs2)c2nc3ccccc3nc12 do in these assays?
S1P4 antagonist: 1; Rad51 HR inh: -3; HMGR II inh: -3; S1P4 agonist: -1

Results for CC(C(=O)Nc1ccccc1Br)c1ccc([N+](=O)[O-])cc1 (stereo not drawn) ?
Biofilm kill mix: 26; S1P4 antagonist: -9; Rad51 HR inh: 9; HMGR II inh: -3; S1P4 agonist: -1; S1P3 antagonist: 6

What do the screens show for `CC(C)N=c1scc(-c2cccs2)n1/N=C/c1ccc(O)c(O)c1O`?
Biofilm kill mix: 8; S1P4 antagonist: -14; Rad51 HR inh: -3; HMGR II inh: -2; S1P4 agonist: 17*; S1P3 antagonist: -2

Results for O=c1n(-c2cccc(Cl)c2)c(=O)n2n1CCC2 ?
S1P4 antagonist: -17; Rad51 HR inh: -6; HMGR II inh: 0; S1P4 agonist: 0; S1P3 antagonist: 12

What do the screens show for `CC(C)NC(=S)NC(=O)c1ccc(Cl)cc1Cl`?
Biofilm kill mix: 14; S1P4 antagonist: -11; Rad51 HR inh: -9; HMGR II inh: -5; S1P4 agonist: 0; S1P3 antagonist: 6

What do the screens show for `CCOC(=O)C1CCN(CC(=O)Nc2c(C(=O)OC)n(C)c3cccc(C)c23)CC1`?
S1P4 antagonist: 8; Rad51 HR inh: 69*; HMGR II inh: -2; S1P4 agonist: -2; S1P3 antagonist: -15

What do the screens show for `COc1cc(C(=O)O)c2c(c1C)OC(=O)c1c(C)cc(O)c(C=O)c1O2`?
Rad51 HR inh: 61*

How did COc1ccc(C(CC(=O)O)NC(=O)c2cc3cc(Br)ccc3oc2=O)cc1OC (stereo not drawn) do in these assays?
Biofilm kill mix: 8; S1P4 antagonist: -10; Rad51 HR inh: 12; HMGR II inh: 1; S1P4 agonist: 0; S1P3 antagonist: -16

How did CCOC(=O)CC(=O)Nc1nnc(CC(C)C)s1 do in these assays?
S1P4 antagonist: -31; Rad51 HR inh: -7; HMGR II inh: -2; S1P4 agonist: 0; S1P3 antagonist: -19

Results for COCC(=O)Nc1ccccc1C(=O)NC(C)C ?
S1P4 antagonist: -30; Rad51 HR inh: 3; HMGR II inh: -7; S1P4 agonist: 0; S1P3 antagonist: 12

How did COc1ccc(N2CCN(CCC(N)=O)CC2)cc1 do in these assays?
S1P4 antagonist: 5; Rad51 HR inh: 108*; HMGR II inh: -5; S1P4 agonist: 1

What do the screens show for `COC(c1ccccc1)c1nnc(CCC(=O)NCCC(C)C)o1` (stereo not drawn)?
Biofilm kill mix: 0; S1P4 antagonist: -17; Rad51 HR inh: 9; HMGR II inh: 16*; S1P4 agonist: 4; S1P3 antagonist: 5

How did Cc1cc(C(=O)CSc2nnc(-c3cccnc3)n2-c2ccccc2F)c(C)n1C do in these assays?
S1P4 antagonist: -54; Rad51 HR inh: -8; HMGR II inh: -2; S1P4 agonist: 27*; S1P3 antagonist: -9

How did CCOC(=O)/C(=N\Nc1cc(Cl)ccc1Cl)N1CC(C)OC(C)C1 (stereo not drawn) do in these assays?
Biofilm kill mix: 12; S1P4 antagonist: -8; Rad51 HR inh: 42*; S1P4 agonist: 0; S1P3 antagonist: 2

How did O=C(CC(=O)NN=C1CCCCCC1)NCc1cccnc1 do in these assays?
Biofilm kill mix: 15; S1P4 antagonist: -9; Rad51 HR inh: -49; HMGR II inh: 15*; S1P4 agonist: 2; S1P3 antagonist: -21

What do the screens show for `Clc1ccc(/C=N/NC(=Nc2ccccc2)c2ccccn2)c(Cl)c1`?
S1P4 antagonist: -19; HMGR II inh: 2; S1P4 agonist: 0

Results for Cc1ccc(S(=O)(=O)N2c3ccc(S(N)(=O)=O)cc3CC2C)cc1 (stereo not drawn) ?
Biofilm kill mix: 5; S1P4 antagonist: -1; HMGR II inh: -2; S1P4 agonist: 0; S1P3 antagonist: -4
